Here are results for 15 compounds from ChEMBL document CHEMBL5325511, “Discovery of N-(4-(Aminomethyl)phenyl)-5-methylpyrimidin-2-amine Derivatives as Potent and Selective JAK2 Inhibitors” (ACS Med Chem Lett, 2023).

As a reminder, the half-life is the time needed for the level to fall by half in the phase considered. A word on the pIC50: it is the negative decadic logarithm of the IC50, by convention in mol/L.

pIC50: −log10 of the molar value.

A short description of series [1]: Metabolic stability in human liver microsomes assessed as half life. It counts as ADME, Microsome. (In general: Liver microsomes are a subcellular fraction often used to study metabolism.)
Series [2] addresses T1, Tyrosine-protein kinase JAK2 (Homo sapiens, UniProt O60674). As to the kind of experiment: Inhibition of human JAK2 JH1 expressed in baculovirus infected Sf9 cells assessed as residual activity at 100 nM relative to control.
The target of series [3] is T2, Receptor-type tyrosine-protein kinase FLT3 (Homo sapiens, UniProt P36888).
T2 sequence (P36888 whole entry): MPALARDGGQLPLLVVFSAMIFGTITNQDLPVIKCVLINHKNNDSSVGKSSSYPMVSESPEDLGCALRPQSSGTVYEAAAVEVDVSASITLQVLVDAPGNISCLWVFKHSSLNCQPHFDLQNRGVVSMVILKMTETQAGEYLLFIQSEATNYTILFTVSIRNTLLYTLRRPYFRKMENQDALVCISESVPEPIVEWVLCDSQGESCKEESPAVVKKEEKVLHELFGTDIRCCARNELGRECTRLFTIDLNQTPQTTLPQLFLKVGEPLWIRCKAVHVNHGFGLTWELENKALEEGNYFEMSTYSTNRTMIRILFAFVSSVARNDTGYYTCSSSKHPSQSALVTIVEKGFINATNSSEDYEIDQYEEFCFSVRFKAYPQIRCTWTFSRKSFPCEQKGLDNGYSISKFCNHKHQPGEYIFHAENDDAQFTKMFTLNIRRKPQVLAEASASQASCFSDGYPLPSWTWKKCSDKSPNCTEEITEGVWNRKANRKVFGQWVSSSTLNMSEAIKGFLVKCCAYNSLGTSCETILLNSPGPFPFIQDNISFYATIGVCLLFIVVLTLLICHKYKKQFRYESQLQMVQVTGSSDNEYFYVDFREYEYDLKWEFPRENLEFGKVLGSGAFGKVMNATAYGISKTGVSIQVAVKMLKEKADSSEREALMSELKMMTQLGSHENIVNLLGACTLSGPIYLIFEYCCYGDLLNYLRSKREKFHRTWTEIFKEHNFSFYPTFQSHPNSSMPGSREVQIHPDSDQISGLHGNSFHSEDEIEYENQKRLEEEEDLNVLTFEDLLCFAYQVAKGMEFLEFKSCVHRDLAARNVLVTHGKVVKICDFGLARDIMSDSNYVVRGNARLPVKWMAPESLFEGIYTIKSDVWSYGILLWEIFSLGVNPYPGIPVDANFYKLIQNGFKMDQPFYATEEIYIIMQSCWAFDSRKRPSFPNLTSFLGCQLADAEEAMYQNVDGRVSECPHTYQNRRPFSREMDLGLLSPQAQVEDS
As to the kind of experiment: Inhibition of FLT3 in human MOLM-13 cells. It counts as cell-based. An outline of the steps:
(§1)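 Cell proliferation assay. IC50 is the concentration that inhibits proliferation by 50%, taken from dose–response curves. Mean ± SEM of at least three independent experiments.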

The target in series [4] is Tyrosine-protein kinase JAK2 (Mus musculus, UniProt Q62120, V617F). As to the kind of experiment: Inhibition of JAK2 V617F mutant in mouse BaF3 cells. It counts as cell-based. An outline of the steps:
as §1

Series [5] deals with Tyrosine-protein kinase JAK2 (Homo sapiens, UniProt O60674, V617F). As to the kind of experiment: Inhibition of JAK2 V617F mutant in human SET2 cells. The series is classed as cell-based. The procedure, abridged: as §1
Sequence of Tyrosine-protein kinase JAK2 (Homo sapiens, UniProt O60674, V617F) (O60674 whole entry V617F): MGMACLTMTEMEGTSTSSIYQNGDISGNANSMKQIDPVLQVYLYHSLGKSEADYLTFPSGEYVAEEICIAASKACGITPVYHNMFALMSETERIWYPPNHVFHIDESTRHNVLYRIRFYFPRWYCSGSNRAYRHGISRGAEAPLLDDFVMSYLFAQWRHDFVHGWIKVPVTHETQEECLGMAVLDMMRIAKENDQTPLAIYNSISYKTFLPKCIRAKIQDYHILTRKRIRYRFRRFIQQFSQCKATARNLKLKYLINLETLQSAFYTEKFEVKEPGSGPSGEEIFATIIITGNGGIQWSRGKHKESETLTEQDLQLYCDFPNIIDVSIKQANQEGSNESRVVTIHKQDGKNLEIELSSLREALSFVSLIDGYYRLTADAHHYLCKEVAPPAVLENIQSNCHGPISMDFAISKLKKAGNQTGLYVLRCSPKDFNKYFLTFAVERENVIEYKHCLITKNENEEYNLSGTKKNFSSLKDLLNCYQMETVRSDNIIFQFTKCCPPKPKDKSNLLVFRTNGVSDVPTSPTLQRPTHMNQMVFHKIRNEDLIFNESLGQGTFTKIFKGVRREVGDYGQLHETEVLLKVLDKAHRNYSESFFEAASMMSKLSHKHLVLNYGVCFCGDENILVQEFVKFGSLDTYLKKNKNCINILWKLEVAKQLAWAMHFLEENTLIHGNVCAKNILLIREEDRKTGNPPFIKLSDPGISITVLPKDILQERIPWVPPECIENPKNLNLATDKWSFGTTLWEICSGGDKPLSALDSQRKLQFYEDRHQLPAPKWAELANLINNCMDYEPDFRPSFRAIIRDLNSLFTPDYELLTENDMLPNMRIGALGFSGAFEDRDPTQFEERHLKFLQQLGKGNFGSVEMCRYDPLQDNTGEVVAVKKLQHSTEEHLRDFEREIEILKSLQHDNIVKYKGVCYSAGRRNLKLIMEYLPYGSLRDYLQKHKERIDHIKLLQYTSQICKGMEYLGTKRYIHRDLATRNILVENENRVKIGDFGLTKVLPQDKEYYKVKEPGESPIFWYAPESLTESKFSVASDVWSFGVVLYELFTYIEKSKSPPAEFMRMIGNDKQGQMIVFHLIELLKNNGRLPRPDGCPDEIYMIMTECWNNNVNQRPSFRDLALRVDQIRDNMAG
A short description of series [6]: Selectivity ratio of IC50 for TYK2 (unknown origin) to IC50 for JAK2 (unknown origin).
For series [7], the target named is T2, Receptor-type tyrosine-protein kinase FLT3. As to the kind of experiment: Inhibition of FLT3 (unknown origin) in presence of Mg/ATP mixture by [gamma p33]-ATP based radiometric assay. An outline of the steps: (§2)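 IC50 values determined by Eurofins Discovery.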
Series [8] is described as follows: Selectivity ratio of IC50 for JAK3 (unknown origin) to IC50 for JAK2 (unknown origin).
For series [9], the target named is T3, Tyrosine-protein kinase JAK3 (Homo sapiens, UniProt P52333).
T3 sequence (P52333 whole entry): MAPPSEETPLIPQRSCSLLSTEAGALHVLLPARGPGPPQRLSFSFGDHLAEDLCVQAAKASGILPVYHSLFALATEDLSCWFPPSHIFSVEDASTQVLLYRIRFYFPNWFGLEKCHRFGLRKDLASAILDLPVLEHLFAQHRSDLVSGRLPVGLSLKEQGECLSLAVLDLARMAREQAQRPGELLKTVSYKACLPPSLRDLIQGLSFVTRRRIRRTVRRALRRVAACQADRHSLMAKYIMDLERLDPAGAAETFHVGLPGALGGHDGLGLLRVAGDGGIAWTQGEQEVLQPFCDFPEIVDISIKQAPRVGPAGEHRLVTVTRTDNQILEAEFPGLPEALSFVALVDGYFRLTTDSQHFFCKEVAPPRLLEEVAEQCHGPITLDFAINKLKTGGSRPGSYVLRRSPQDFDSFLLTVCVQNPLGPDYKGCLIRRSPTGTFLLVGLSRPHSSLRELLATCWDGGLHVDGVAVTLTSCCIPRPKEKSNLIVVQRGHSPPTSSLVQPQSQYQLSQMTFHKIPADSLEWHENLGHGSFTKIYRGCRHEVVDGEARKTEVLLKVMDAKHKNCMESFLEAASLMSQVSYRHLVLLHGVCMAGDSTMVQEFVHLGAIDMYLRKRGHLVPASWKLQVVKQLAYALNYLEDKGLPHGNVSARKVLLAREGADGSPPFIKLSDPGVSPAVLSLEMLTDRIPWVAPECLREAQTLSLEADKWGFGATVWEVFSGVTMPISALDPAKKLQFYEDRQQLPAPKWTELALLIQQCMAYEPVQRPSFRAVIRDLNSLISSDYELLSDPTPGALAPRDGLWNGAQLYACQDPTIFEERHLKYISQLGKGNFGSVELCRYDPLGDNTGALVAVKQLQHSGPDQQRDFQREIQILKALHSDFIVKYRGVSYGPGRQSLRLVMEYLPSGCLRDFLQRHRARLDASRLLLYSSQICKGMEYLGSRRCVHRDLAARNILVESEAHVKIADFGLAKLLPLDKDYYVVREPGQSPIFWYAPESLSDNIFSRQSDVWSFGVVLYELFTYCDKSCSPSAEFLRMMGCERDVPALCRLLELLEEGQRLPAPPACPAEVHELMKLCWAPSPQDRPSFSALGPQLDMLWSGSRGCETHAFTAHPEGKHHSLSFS
As to the kind of experiment: Inhibition of JAK3 (unknown origin) in presence of Mg/ATP mixture by [gamma p33]-ATP based radiometric assay.

Series [10] in a line: Selectivity ratio of IC50 for FLT3 (unknown origin) to IC50 for JAK2 (unknown origin).
For series [11], the target named is Tyrosine-protein kinase JAK1 (Homo sapiens, UniProt P23458). As to the kind of experiment: Inhibition of JAK1 (unknown origin) in presence of Mg/ATP mixture by [gamma p33]-ATP based radiometric assay. An outline of the steps: as §2
Sequence of Tyrosine-protein kinase JAK1 (P23458 whole entry): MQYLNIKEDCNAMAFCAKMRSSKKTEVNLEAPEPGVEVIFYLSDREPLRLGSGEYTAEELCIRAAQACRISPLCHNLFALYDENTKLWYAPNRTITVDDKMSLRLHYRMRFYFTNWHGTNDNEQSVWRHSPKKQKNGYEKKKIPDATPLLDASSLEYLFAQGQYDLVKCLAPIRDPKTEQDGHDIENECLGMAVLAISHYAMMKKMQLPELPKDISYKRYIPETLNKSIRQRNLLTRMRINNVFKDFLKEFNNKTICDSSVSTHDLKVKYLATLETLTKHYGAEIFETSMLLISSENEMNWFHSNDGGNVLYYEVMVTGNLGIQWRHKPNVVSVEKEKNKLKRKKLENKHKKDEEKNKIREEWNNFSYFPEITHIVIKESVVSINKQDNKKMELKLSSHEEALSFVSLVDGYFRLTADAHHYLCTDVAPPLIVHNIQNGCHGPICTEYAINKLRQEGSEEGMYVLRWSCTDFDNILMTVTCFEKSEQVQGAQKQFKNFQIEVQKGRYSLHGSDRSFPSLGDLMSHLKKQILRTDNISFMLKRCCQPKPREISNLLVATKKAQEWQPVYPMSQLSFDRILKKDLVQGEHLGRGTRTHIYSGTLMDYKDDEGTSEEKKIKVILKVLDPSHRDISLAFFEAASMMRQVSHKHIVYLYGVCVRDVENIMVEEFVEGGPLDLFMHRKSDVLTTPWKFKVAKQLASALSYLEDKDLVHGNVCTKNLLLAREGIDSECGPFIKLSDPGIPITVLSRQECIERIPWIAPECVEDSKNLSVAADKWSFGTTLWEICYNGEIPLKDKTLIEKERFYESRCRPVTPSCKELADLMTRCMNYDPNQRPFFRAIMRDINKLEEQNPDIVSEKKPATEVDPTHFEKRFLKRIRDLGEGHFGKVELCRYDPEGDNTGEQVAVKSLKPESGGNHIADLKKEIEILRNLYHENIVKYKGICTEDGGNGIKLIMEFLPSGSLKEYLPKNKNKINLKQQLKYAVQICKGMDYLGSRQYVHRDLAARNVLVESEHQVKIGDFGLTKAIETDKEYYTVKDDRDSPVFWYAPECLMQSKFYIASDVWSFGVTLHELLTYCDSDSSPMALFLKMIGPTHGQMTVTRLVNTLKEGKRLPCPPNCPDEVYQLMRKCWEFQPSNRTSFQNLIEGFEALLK
Series [12] addresses T1, Tyrosine-protein kinase JAK2. As to the kind of experiment: Inhibition of JAK2 (unknown origin) in presence of Mg/ATP mixture by [gamma p33]-ATP based radiometric assay. An outline of the steps:
as §2

Series [13] concerns the target Non-receptor tyrosine-protein kinase TYK2 (Homo sapiens, UniProt P29597). As to the kind of experiment: Inhibition of TYK2 (unknown origin) in presence of Mg/ATP mixture by [gamma p33]-ATP based radiometric assay.

Sequence of Non-receptor tyrosine-protein kinase TYK2 (P29597 whole entry): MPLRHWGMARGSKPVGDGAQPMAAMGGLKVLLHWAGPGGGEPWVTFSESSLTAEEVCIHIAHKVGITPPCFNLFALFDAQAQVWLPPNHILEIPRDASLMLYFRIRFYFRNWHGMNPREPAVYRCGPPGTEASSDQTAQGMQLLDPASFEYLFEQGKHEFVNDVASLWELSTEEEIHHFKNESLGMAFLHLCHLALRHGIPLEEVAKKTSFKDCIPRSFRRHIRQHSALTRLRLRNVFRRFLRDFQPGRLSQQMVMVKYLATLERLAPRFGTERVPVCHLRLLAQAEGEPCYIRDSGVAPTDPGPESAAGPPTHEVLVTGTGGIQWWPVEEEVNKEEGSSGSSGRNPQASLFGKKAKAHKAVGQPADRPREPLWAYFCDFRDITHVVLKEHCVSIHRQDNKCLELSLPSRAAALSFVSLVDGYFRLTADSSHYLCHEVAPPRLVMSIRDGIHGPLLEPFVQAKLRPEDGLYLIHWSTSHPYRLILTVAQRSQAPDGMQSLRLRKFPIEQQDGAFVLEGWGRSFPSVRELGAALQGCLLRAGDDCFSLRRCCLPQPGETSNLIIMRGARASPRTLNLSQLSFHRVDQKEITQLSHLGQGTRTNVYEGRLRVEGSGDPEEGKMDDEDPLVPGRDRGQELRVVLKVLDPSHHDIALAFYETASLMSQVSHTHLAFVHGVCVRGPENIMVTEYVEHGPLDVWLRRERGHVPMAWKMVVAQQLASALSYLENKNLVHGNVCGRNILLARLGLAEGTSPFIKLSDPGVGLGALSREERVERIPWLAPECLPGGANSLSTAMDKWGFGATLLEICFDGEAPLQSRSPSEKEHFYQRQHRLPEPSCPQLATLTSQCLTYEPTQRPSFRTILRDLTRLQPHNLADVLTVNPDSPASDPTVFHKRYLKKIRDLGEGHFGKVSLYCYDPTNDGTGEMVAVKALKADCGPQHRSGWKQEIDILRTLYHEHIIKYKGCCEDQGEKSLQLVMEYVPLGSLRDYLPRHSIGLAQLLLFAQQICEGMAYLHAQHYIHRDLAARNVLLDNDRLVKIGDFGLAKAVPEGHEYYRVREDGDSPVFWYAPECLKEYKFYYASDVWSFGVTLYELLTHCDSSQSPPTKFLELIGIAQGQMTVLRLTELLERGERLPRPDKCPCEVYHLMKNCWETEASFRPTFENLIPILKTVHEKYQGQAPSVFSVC
Sequence of Tyrosine-protein kinase JAK2 (Mus musculus, UniProt Q62120, V617F) (Q62120 as listed by the source V617F): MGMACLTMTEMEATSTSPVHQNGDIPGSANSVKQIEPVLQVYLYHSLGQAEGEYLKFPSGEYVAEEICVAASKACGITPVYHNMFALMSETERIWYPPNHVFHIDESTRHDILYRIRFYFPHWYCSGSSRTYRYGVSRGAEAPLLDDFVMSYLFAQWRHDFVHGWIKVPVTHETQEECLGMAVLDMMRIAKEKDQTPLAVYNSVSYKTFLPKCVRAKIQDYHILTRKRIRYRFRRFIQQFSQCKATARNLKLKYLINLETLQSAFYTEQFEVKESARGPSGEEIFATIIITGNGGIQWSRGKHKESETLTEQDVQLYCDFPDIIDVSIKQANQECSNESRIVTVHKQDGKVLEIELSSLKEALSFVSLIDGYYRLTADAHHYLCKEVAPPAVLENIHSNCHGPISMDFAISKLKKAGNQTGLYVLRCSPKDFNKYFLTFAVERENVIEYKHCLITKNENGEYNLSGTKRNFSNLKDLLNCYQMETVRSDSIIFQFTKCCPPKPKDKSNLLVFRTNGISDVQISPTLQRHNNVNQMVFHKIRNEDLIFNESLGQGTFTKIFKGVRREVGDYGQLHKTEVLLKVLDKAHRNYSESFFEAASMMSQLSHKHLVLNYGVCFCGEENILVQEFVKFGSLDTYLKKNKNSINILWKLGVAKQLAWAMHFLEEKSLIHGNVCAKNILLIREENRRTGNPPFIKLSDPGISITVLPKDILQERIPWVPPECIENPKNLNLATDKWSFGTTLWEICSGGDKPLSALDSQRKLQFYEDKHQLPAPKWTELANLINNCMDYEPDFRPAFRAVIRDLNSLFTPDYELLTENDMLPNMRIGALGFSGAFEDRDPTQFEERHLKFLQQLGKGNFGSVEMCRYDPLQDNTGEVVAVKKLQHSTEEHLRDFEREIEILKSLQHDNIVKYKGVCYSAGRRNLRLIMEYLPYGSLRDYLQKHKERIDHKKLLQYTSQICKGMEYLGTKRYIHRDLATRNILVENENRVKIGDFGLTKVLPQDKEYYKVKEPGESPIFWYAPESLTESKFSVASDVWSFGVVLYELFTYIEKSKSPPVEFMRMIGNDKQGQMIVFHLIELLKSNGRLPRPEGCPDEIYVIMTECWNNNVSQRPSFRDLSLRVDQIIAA
T1 sequence (O60674 whole entry): as the sequence (O60674 whole entry V617F) above, with F617V counted along it

Consider `Cc1cnc(Nc2ccc(CCNC(=O)CCl)cc2)nc1-c1cnn(C(C)C)c1`, for which the half-life in series [1] stood at 29.6 min. For the same compound, the Activity in series [2] amounted to 48%. Also, the pIC50 in series [3] is 5.78; in [4] it was 6.43; in series [5] it was 5.81.
As to `C=CS(=O)(=O)NCCc1ccc(Nc2ncc(C)c(-c3cnn(C(C)C)c3)n2)cc1`, in series [1], the half-life is 88.6 min. For the same compound, the Activity in series [2] was 30%. In addition, the pIC50 in [3] was 5.75; in [4], 6.77; in series [5], 6.12.
Turning to `Cc1cnc(Nc2ccc(CNC(=O)CCCN(C)C)cc2)nc1-c1cnn(C(C)C)c1`, the half-life in series [1] was 76.3 min. Also, the Activity in series [2] was 55%. The negative logarithm of the IC50 (pIC50) in [3] is 5.23; in [4], 6.06; in series [5], 5.71.
Take `Cc1cnc(Nc2ccc(CCNC(=O)/C=C/C(=O)c3ccccc3)cc2)nc1-c1cnn(C(C)C)c1`: the half-life in series [1] is 34.2 min. In addition, the Activity in series [2] came out at 34%. For the same compound, the negative-log IC50 (pIC50) in [3] is 6.05; in [4], 6.75; in [5], 6.55.
In the case of `Cc1cnc(Nc2ccc(CCNC(=O)/C=C/CN(C)C)cc2)nc1-c1cnn(C(C)C)c1`, the half-life in series [1] turned out to be 54.1 min. Besides, the Activity in series [2] stood at 64%. In addition, the pIC50 was under 5.00 in series [3], 5.94 in series [4] and 5.66 in series [5].
Regarding `CCCCS(=O)(=O)NCc1ccc(Nc2ncc(C)c(-c3cnn(C(C)C)c3)n2)cc1`, in series [1], the half-life stood at 98.3 min. In addition, in series [2], the Activity worked out at 15%. Also, the negative-log IC50 (pIC50) in series [3] is 5.78; in series [4], 6.74; in series [5], 6.38.
For `Cc1cnc(Nc2ccc(CCNC(=O)CCCl)cc2)nc1-c1cnn(C(C)C)c1`, the half-life in series [1] was 40.3 min. The Activity in series [2] was 67%. Further, the values for the pIC50 in series [3], in [4] and in series [5] were under 5.00, 5.66 and 5.25, respectively.
For the compound `Cc1cnc(Nc2ccc(CNC(=O)CCl)cc2)nc1-c1cnn(C(C)C)c1`, the half-life in series [1] was 43.2 min. Further, the Ratio IC50 in series [6] is 10; in series [8], 55.3; in [10] it was 68.7. For the same compound, in [2], the Activity was determined as 6%. Moreover, the pIC50 in series [3] is 6.02; in series [4], 7.01; in [7], 6.69; in series [9], 6.78; in series [11], 7.14; in series [12] it was 8.52. Further, the pIC50 is 7.48 in [13] and 6.82 in series [5].
On to `C=CC(=O)NCc1ccc(Nc2ncc(C)c(-c3cnn(C(C)C)c3)n2)cc1`, for which the half-life in [1] came out at 108 min. For the same compound, the figures for the Ratio IC50 in series [6], in [8] and in series [10] were 9.6, 41.6 and 40, respectively. The Activity in series [2] was found to be 13%. Besides, the pIC50 in series [3] is 5.75; in series [4], 6.89; in series [7] it was 6.49; in series [9] it was 6.68; in series [11], 6.97; in [12] it was 8.10. For the same compound, the pIC50 in series [13] is 7.11; in [5] it was 6.61.
On to `Cc1cnc(Nc2ccc(CNC(=O)/C=C/CN(C)C)cc2)nc1-c1cnn(C(C)C)c1`, for which the half-life in [1] stood at 65.4 min. In addition, in [2], the Activity worked out at 35%. Besides, the pIC50 was 6.08 in series [3], 6.58 in series [4] and 6.06 in series [5].
As to `Cc1cnc(Nc2ccc(CNC(=O)C3CC3)cc2)nc1-c1cnn(C(C)C)c1`, in [1], the half-life was over 120 min. The values for the Ratio IC50 in series [6], in series [8] and in series [10] were 15.5, 39 and 77.7, respectively. In series [2], the Activity amounted to 9%. The pIC50 in [3] is 5.89; in series [4] it was 7.14; in series [7], 6.51; in series [9], 6.81; in [11] it was 7.06; in [12] it was 8.40. The pIC50 is 7.21 in [13] and 6.69 in [5].
For the compound `CCCS(=O)(=O)NCc1ccc(Nc2ncc(C)c(-c3cnn(C(C)C)c3)n2)cc1`, the half-life in series [1] is over 120 min. Further, in [2], the Activity stood at 10%. In addition, the pIC50 in [3] is 6.05; in series [4] it was 7.00; in series [5], 6.97.
For `Cc1cnc(Nc2ccc(CCNC(=O)CCCN(C)C)cc2)nc1-c1cnn(C(C)C)c1`, the half-life in series [1] is 60.3 min. Moreover, the Activity in series [2] stood at 77%. The figures for the pIC50 in series [3], in [4] and in series [5] were under 5.00, 5.48 and 5.28, respectively.
Take `Cc1cnc(Nc2ccc(CNC(=O)CCCl)cc2)nc1-c1cnn(C(C)C)c1`: the half-life in [1] came to 44.5 min. The Activity in [2] came to 45%. Besides, the pIC50 in [3] is 5.25; in series [4] it was 6.41; in series [5] it was 6.01.
Consider `Cc1cnc(Nc2ccc(CNC(=O)/C=C/C(=O)c3ccccc3)cc2)nc1-c1cnn(C(C)C)c1`, for which, in series [1], the half-life is 54.8 min. In addition, the Ratio IC50 in series [6] stood at 6.1; in series [8] it was 7.7; in series [10], 15.4. The Activity in [2] was 5%. Moreover, the negative-log IC50 (pIC50) in series [3] is 6.12; in series [4], 7.06; in [7], 6.97; in series [9] it was 7.27; in series [11] it was 7.37; in series [12], 8.15. Besides, the results for the pIC50 in [13] and in series [5] were 7.37 and 6.25, respectively.
